According to ChEMBL document CHEMBL1126560, “Endothelin-1 analogues substituted at both position 18 and 19: highly potent endothelin antagonists with no selectivity for either receptor subtype ETA or ETB” (J Med Chem, 1993):

biological target: T1, Endothelin receptor type B (Bos taurus, UniProt P28088); experiment: Tested for the competitive binding versus [125I]- ET-1 determined in bovine cerebrum membrane for Endothelin B receptor; type: cell membranes
T1 sequence (P28088 whole entry): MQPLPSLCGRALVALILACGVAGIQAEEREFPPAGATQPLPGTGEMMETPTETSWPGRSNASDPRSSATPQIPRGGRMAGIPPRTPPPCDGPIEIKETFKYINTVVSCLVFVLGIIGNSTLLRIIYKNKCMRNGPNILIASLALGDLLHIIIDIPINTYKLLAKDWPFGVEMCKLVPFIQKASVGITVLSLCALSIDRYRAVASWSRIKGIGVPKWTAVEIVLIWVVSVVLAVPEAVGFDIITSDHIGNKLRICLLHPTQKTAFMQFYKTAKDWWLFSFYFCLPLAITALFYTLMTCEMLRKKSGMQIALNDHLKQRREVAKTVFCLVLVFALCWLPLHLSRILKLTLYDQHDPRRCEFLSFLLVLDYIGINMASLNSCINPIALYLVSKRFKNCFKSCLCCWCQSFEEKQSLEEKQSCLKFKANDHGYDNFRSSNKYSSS
In short: (§1)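 Membranes (porcine cardiac ventricle at 12 μg/mL for ETA; bovine cerebrum at 150 μg/mL for ETB) in pH 7.2 Tris/EGTA/Mg acetate/0.1% BSA buffer with protease inhibitors. Incubated with 100 pM [125I]ET-1 and varied compound for 1 h at 25 °C, then filtered and counted by gamma counter. IC50 given as mean ± SEM of ≥3 determinations.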

Structure (SMILES) | IC50 [nM]
CC[C@H](C)[C@H](NC(=O)[C@H](CC(C)C)NC(=O)[C@H](CC(=O)O)NC(=O)[C@H](CC(C)C)NC(=O)[C@H](Cc1c[nH]cn1)NC(=O)[C@@H]1CSSC[C@H](N)C(=O)N[C@@H](CO)C(=O)N[C@H]2CSSC[C@H](NC(=O)[C@H](CCC(=O)O)NC(=O)[C@H](CCCCN)NC(=O)[C@H](CC(=O)O)NC(=O)[C@H](CCSC)NC(=O)[C@H](CC(C)C)NC(=O)[C@H](CO)NC(=O)[C@H](CO)NC2=O)C(=O)N[C@@H](C(C)C)C(=O)N[C@@H](Cc2ccc(O)cc2)C(=O)N[C@@H](Cc2ccccc2)C(=O)N1)C(=O)N[C@@H](Cc1c[nH]c2ccccc12)C(=O)O | 0.17
CC[C@H](C)[C@H](NC(=O)[C@@H](NC(=O)[C@H](CC(C)C)NC(=O)[C@H](Cc1c[nH]cn1)NC(=O)[C@@H]1CSSC[C@H](N)C(=O)N[C@@H](CO)C(=O)N[C@H]2CSSC[C@H](NC(=O)[C@H](CCC(=O)O)NC(=O)[C@H](CCCCN)NC(=O)[C@H](CC(=O)O)NC(=O)[C@H](CCSC)NC(=O)[C@H](CC(C)C)NC(=O)[C@H](CO)NC(=O)[C@H](CO)NC2=O)C(=O)N[C@@H](C(C)C)C(=O)N[C@@H](Cc2ccc(O)cc2)C(=O)N[C@@H](Cc2ccccc2)C(=O)N1)[C@@H](C)O)C(=O)N[C@H](C(=O)N[C@@H](Cc1c[nH]c2ccccc12)C(=O)O)[C@@H](C)CC | 0.33

biological target: T2, Endothelin-1 receptor (Sus scrofa) (UniProt Q29010); experiment: Endothelin A receptor agonist activity as maximum vasoconstriction in porcine coronary artery; type: functional, tissue-based
T2 sequence (whole entry): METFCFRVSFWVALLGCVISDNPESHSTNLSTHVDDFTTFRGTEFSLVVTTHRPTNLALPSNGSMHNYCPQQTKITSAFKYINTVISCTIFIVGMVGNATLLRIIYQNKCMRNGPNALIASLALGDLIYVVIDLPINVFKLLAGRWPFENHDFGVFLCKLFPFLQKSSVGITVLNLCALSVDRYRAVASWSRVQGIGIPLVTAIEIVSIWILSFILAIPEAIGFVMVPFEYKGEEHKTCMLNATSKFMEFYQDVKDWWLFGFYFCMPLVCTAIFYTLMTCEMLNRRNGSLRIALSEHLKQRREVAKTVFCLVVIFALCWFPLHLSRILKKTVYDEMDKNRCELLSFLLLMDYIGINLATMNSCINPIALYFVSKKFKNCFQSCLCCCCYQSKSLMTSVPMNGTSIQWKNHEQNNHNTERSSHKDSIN
In short: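 Porcine right coronary artery, endothelium-denuded helical strips in Krebs-Henseleit, 37 °C, isometric tension. Compound applied cumulatively, up to 1 μM. Maximal contraction expressed as % of 60 mM KCl-induced tension; n in parentheses.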

Structure (SMILES) | Max vasoconstriction
CC[C@H](C)[C@H](NC(=O)[C@H](CC(=O)O)NC(=O)[C@H](CC(C)C)NC(=O)[C@H](Cc1c[nH]cn1)NC(=O)[C@@H]1CSSC[C@@H](NC(=O)[C@H](CCC(=O)O)NC(=O)[C@@H](CCCCN)NC(=O)[C@H](CC(=O)O)NC(=O)[C@@H](CCSC)NC(=O)[C@H](CC(C)C)NC(=O)[C@@H](CO)NC(=O)[C@H](CO)NC(=O)[C@H]2CSSC[C@@H](N)C(=O)N[C@@H](CO)C(=O)N2)C(=O)N[C@@H](C(C)C)C(=O)N[C@H](Cc2ccc(O)cc2)C(=O)N[C@@H](Cc2ccccc2)C(=O)N1)C(=O)N[C@H](C(=O)N[C@@H](Cc1c[nH]c2ccccc12)C(=O)O)[C@@H](C)CC | > 80
CC[C@H](C)[C@H](NC(=O)[C@H](CC(C)C)NC(=O)[C@H](CC(C)C)NC(=O)[C@H](Cc1c[nH]cn1)NC(=O)[C@@H]1CSSC[C@@H](N)C(=O)N[C@@H](CO)C(=O)N[C@@H]2CSSC[C@@H](NC(=O)[C@H](CCC(=O)O)NC(=O)[C@@H](CCCCN)NC(=O)[C@H](CC(=O)O)NC(=O)[C@@H](CCSC)NC(=O)[C@H](CC(C)C)NC(=O)[C@@H](CO)NC(=O)[C@H](CO)NC2=O)C(=O)N[C@@H](C(C)C)C(=O)N[C@H](Cc2ccc(O)cc2)C(=O)N[C@@H](Cc2ccccc2)C(=O)N1)C(=O)N[C@H](C(=O)N[C@@H](Cc1c[nH]c2ccccc12)C(=O)O)[C@@H](C)CC | 0
CC[C@H](C)[C@H](NC(=O)[C@@H](NC(=O)[C@@H](NC(=O)[C@H](CC(C)C)NC(=O)[C@H](Cc1c[nH]cn1)NC(=O)[C@@H]1CSSC[C@@H](N)C(=O)N[C@@H](CO)C(=O)N[C@@H]2CSSC[C@@H](NC(=O)[C@H](CCC(=O)O)NC(=O)[C@@H](CCCCN)NC(=O)[C@H](CC(=O)O)NC(=O)[C@@H](CCSC)NC(=O)[C@H](CC(C)C)NC(=O)[C@@H](CO)NC(=O)[C@H](CO)NC2=O)C(=O)N[C@@H](C(C)C)C(=O)N[C@H](Cc2ccc(O)cc2)C(=O)N[C@@H](Cc2ccccc2)C(=O)N1)[C@@H](C)O)C(C)C)C(=O)N[C@@H](Cc1c[nH]c2ccccc12)C(=O)O | 128
CC[C@H](C)[C@H](NC(=O)[C@H](CC(C)C)NC(=O)[C@H](CC(=O)O)NC(=O)[C@H](CC(C)C)NC(=O)[C@H](Cc1c[nH]cn1)NC(=O)[C@@H]1CSSC[C@@H](N)C(=O)N[C@@H](CO)C(=O)N[C@@H]2CSSC[C@@H](NC(=O)[C@H](CCC(=O)O)NC(=O)[C@@H](CCCCN)NC(=O)[C@H](CC(=O)O)NC(=O)[C@@H](CCSC)NC(=O)[C@H](CC(C)C)NC(=O)[C@@H](CO)NC(=O)[C@H](CO)NC2=O)C(=O)N[C@@H](C(C)C)C(=O)N[C@H](Cc2ccc(O)cc2)C(=O)N[C@@H](Cc2ccccc2)C(=O)N1)C(=O)N[C@@H](Cc1c[nH]c2ccccc12)C(=O)O | 73
CC[C@H](C)[C@H](NC(=O)[C@@H](NC(=O)[C@H](CC(C)C)NC(=O)[C@H](Cc1c[nH]cn1)NC(=O)[C@@H]1CSSC[C@@H](N)C(=O)N[C@@H](CO)C(=O)N[C@@H]2CSSC[C@@H](NC(=O)[C@H](CCC(=O)O)NC(=O)[C@@H](CCCCN)NC(=O)[C@H](CC(=O)O)NC(=O)[C@@H](CCSC)NC(=O)[C@H](CC(C)C)NC(=O)[C@@H](CO)NC(=O)[C@H](CO)NC2=O)C(=O)N[C@@H](C(C)C)C(=O)N[C@H](Cc2ccc(O)cc2)C(=O)N[C@@H](Cc2ccccc2)C(=O)N1)[C@@H](C)O)C(=O)N[C@H](C(=O)N[C@@H](Cc1c[nH]c2ccccc12)C(=O)O)[C@@H](C)CC | 76
CC[C@H](C)[C@H](NC(=O)[C@H](CC(C)(C)C)NC(=O)[C@@H](NC(=O)[C@H](CC(C)C)NC(=O)[C@H](Cc1c[nH]cn1)NC(=O)[C@@H]1CSSC[C@@H](N)C(=O)N[C@@H](CO)C(=O)N[C@@H]2CSSC[C@@H](NC(=O)[C@H](CCC(=O)O)NC(=O)[C@@H](CCCCN)NC(=O)[C@H](CC(=O)O)NC(=O)[C@@H](CCSC)NC(=O)[C@H](CC(C)C)NC(=O)[C@@H](CO)NC(=O)[C@H](CO)NC2=O)C(=O)N[C@@H](C(C)C)C(=O)N[C@H](Cc2ccc(O)cc2)C(=O)N[C@@H](Cc2ccccc2)C(=O)N1)[C@@H](C)O)C(=O)N[C@@H](Cc1c[nH]c2ccccc12)C(=O)O | 0
CC[C@H](C)[C@H](NC(=O)[C@H](CC(=O)O)NC(=O)[C@H](CC(C)C)NC(=O)[C@H](Cc1c[nH]cn1)NC(=O)[C@@H]1CSSC[C@@H](N)C(=O)N[C@H](CO)C(=O)N[C@H]2CSSC[C@@H](NC(=O)[C@H](CCC(=O)O)NC(=O)[C@H](CCCCN)NC(=O)[C@@H](CC(=O)O)NC(=O)[C@H](CCSC)NC(=O)[C@@H](CC(C)C)NC(=O)[C@H](CO)NC(=O)[C@@H](CO)NC2=O)C(=O)N[C@@H](C(C)C)C(=O)N[C@H](Cc2ccc(O)cc2)C(=O)N[C@@H](Cc2ccccc2)C(=O)N1)C(=O)N[C@H](C(=O)N[C@@H](Cc1c[nH]c2ccccc12)C(=O)O)[C@@H](C)CC | 120
CCC[C@H](NC(=O)[C@@H](NC(=O)[C@H](CC(C)C)NC(=O)[C@H](Cc1c[nH]cn1)NC(=O)[C@@H]1CSSC[C@@H](N)C(=O)N[C@@H](CO)C(=O)N[C@@H]2CSSC[C@@H](NC(=O)[C@H](CCC(=O)O)NC(=O)[C@@H](CCCCN)NC(=O)[C@H](CC(=O)O)NC(=O)[C@@H](CCSC)NC(=O)[C@H](CC(C)C)NC(=O)[C@@H](CO)NC(=O)[C@H](CO)NC2=O)C(=O)N[C@@H](C(C)C)C(=O)N[C@H](Cc2ccc(O)cc2)C(=O)N[C@@H](Cc2ccccc2)C(=O)N1)[C@@H](C)O)C(=O)N[C@H](C(=O)N[C@@H](Cc1c[nH]c2ccccc12)C(=O)O)[C@@H](C)CC | 112

biological target: T3, Endothelin-1 receptor (Sus scrofa, UniProt Q29010); experiment: Tested for the competitive binding versus [125I]- ET-1 determined in porcine cardiac ventricular membrane for Endothelin A receptor; in short: as §1
T3 sequence (Q29010 whole entry): T2 sequence (whole entry)

Structure (SMILES) | IC50 [nM]
CC[C@H](C)[C@H](NC(=O)[C@H](CC(C)C)NC(=O)[C@H](CC(=O)O)NC(=O)[C@H](CC(C)C)NC(=O)[C@H](Cc1c[nH]cn1)NC(=O)[C@@H]1CSSC[C@H](N)C(=O)N[C@@H](CO)C(=O)N[C@H]2CSSC[C@H](NC(=O)[C@H](CCC(=O)O)NC(=O)[C@H](CCCCN)NC(=O)[C@H](CC(=O)O)NC(=O)[C@H](CCSC)NC(=O)[C@H](CC(C)C)NC(=O)[C@H](CO)NC(=O)[C@H](CO)NC2=O)C(=O)N[C@@H](C(C)C)C(=O)N[C@@H](Cc2ccc(O)cc2)C(=O)N[C@@H](Cc2ccccc2)C(=O)N1)C(=O)N[C@@H](Cc1c[nH]c2ccccc12)C(=O)O | 0.75
CC[C@H](C)[C@H](NC(=O)[C@@H](NC(=O)[C@@H](NC(=O)[C@H](CC(C)C)NC(=O)[C@H](Cc1c[nH]cn1)NC(=O)[C@@H]1CSSC[C@H](N)C(=O)N[C@@H](CO)C(=O)N[C@H]2CSSC[C@H](NC(=O)[C@H](CCC(=O)O)NC(=O)[C@H](CCCCN)NC(=O)[C@H](CC(=O)O)NC(=O)[C@H](CCSC)NC(=O)[C@H](CC(C)C)NC(=O)[C@H](CO)NC(=O)[C@H](CO)NC2=O)C(=O)N[C@@H](C(C)C)C(=O)N[C@@H](Cc2ccc(O)cc2)C(=O)N[C@@H](Cc2ccccc2)C(=O)N1)[C@@H](C)O)C(C)C)C(=O)N[C@@H](Cc1c[nH]c2ccccc12)C(=O)O | 0.18
CC[C@H](C)[C@H](NC(=O)[C@@H](NC(=O)[C@H](CC(C)C)NC(=O)[C@H](Cc1c[nH]cn1)NC(=O)[C@@H]1CSSC[C@H](N)C(=O)N[C@@H](CO)C(=O)N[C@H]2CSSC[C@H](NC(=O)[C@H](CCC(=O)O)NC(=O)[C@H](CCCCN)NC(=O)[C@H](CC(=O)O)NC(=O)[C@H](CCSC)NC(=O)[C@H](CC(C)C)NC(=O)[C@H](CO)NC(=O)[C@H](CO)NC2=O)C(=O)N[C@@H](C(C)C)C(=O)N[C@@H](Cc2ccc(O)cc2)C(=O)N[C@@H](Cc2ccccc2)C(=O)N1)[C@@H](C)O)C(=O)N[C@H](C(=O)N[C@@H](Cc1c[nH]c2ccccc12)C(=O)O)[C@@H](C)CC | 0.19
CCC[C@H](NC(=O)[C@@H](NC(=O)[C@H](CC(C)C)NC(=O)[C@H](Cc1cnc[nH]1)NC(=O)[C@@H]1CSSC[C@H](N)C(=O)N[C@@H](CO)C(=O)N[C@H]2CSSC[C@H](NC(=O)[C@H](CCC(=O)O)NC(=O)[C@H](CCCCN)NC(=O)[C@H](CC(=O)O)NC(=O)[C@H](CCSC)NC(=O)[C@H](CC(C)C)NC(=O)[C@H](CO)NC(=O)[C@H](CO)NC2=O)C(=O)N[C@@H](C(C)C)C(=O)N[C@@H](Cc2ccc(O)cc2)C(=O)N[C@@H](Cc2ccccc2)C(=O)N1)[C@@H](C)O)C(=O)N[C@H](C(=O)N[C@@H](Cc1c[nH]c2ccccc12)C(=O)O)[C@@H](C)CC | 0.2
